We go through eight molecules from ChEMBL document CHEMBL3046803, “Synthesis and insecticidal activities of novel anthranilic diamides containing acylthiourea and acylurea” (2012).

The test system of test [1] is Culex pipiens pallens. Nature of the test: Insecticidal activity against Culex pipiens pallens (mosquito) fourth-instar larvae assessed as larvicidal activity at 0.5 mg/L measured 3 days post dose. The format is functional. The procedure, abridged:
(§1)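 Mosquito larvicidal test: compounds were dissolved in acetone and diluted with distilled water to the test concentrations.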

Test [2] deals with Mythimna separata. Nature of the test: Insecticidal activity against Mythimna separata (Oriental armyworm) fourth-instar larvae infected Zea mays leaves assessed as larvicidal activity at 100 mg/L measured 2 days post dose. The format is functional. The method in brief: (§2)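 Foliar application test: individual corn (Tangyu 10) leaves were placed on moistened filter paper in Petri dishes.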

Test [3] concerns Mythimna separata. Nature of the test: Insecticidal activity against Mythimna separata (Oriental armyworm) fourth-instar larvae infected Zea mays leaves assessed as larvicidal activity at 10 mg/L measured 2 days post dose. Format: functional. The method in brief:
as §2

Test [4] relates to Mythimna separata. Nature of the test: Insecticidal activity against Mythimna separata (Oriental armyworm) fourth-instar larvae infected Zea mays leaves assessed as larvicidal activity at 200 mg/L measured 2 days post dose. Format: functional. The procedure, abridged:
as §2

For test [5], the system named is Mythimna separata. Nature of the test: Insecticidal activity against Mythimna separata (Oriental armyworm) fourth-instar larvae infected Zea mays leaves assessed as larvicidal activity at 50 mg/L measured 2 days post dose. Format: functional. The procedure, abridged:
as §2

For test [6], the system named is Culex pipiens pallens. The test is described as follows: Insecticidal activity against Culex pipiens pallens (mosquito) fourth-instar larvae assessed as larvicidal activity at 1 mg/L measured 3 days post dose. Format: functional. The procedure, abridged:
as §1

In test [7] the test system is Mythimna separata. Nature of the test: Insecticidal activity against Mythimna separata (Oriental armyworm) fourth-instar larvae infected Zea mays leaves assessed as larvicidal activity at 20 mg/L measured 2 days post dose. The format is functional. The procedure, abridged: as §2
Test [8] has as its system Culex pipiens pallens. The test is described as follows: Insecticidal activity against Culex pipiens pallens (mosquito) fourth-instar larvae assessed as larvicidal activity at 2 mg/L measured 3 days post dose. The format is functional. The procedure, abridged:
as §1

The subject of test [9] is Mythimna separata. Nature of the test: Insecticidal activity against Mythimna separata (Oriental armyworm) fourth-instar larvae infected Zea mays leaves assessed as larvicidal activity at 5 mg/L measured 2 days post dose. Format: functional. The method in brief: as §2
Test [10] concerns Plutella xylostella. Nature of the test: Insecticidal activity against Plutella xylostella (diamondback moth) s-instar larvae infected in fresh cabbage leaves assessed as larvicidal activity at 0.1 mg/L measured 2 days post dose. Format: functional. The procedure, abridged:
(§3)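 Leaf-dip (spray) test: a 200 mg/L stock in DMF was diluted with distilled water. Cabbage leaf disks (6 × 2 cm) were sprayed for 3 s, dried, and placed individually in glass tubes. Each disk received 30 second-instar larvae. Mortality was scored at 2 days; triplicate.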

In test [11] the test system is Plutella xylostella. The test is described as follows: Insecticidal activity against Plutella xylostella (diamondback moth) s-instar larvae infected in fresh cabbage leaves assessed as larvicidal activity at 0.001 mg/L measured 2 days post dose. The format is functional. The procedure, abridged: as §3
Test [12] addresses Voltage-dependent L-type calcium channel, putative (Pediculus humanus subsp. corporis) (UniProt E0VY79). Nature of the test: Inhibition of voltage-dependent L-type calcium channel in Spodoptera exigua neurons assessed as peak intracellular calcium level at 1000 mg/L measured 10 min post dose by calcium-imaging technique relative to initial untreated control. Format: cell-based. Also on record: scale not given: the % may be the effect or the level left. The method in brief:
(§4)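 S. exigua neurons were rinsed in physiological saline (pH 6.9). They were dye-loaded in the dark at 28 °C, either with 10 μM fluo-3-AM for 45 min in standard saline or with 5 μM fluo-5N for 5 h in EGTA Ca-free saline, then rinsed twice. [Ca²⁺]i was imaged on an inverted fluorescence microscope (40× oil, 488/530 nm) over 10 min. F/F₀ is relative to resting baseline; ≥6 repeats; mean ± SD.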
In general terms: Calcium flux is commonly read through the fluorescence of an indicator in the cells.

The target is the same in test [13]. Nature of the test: Inhibition of voltage-dependent L-type calcium channel in Spodoptera exigua neurons assessed as increase in intracellular calcium level at 1000 mg/L measured 10 min post dose by calcium-imaging technique. The format is cell-based. The procedure, abridged:
as §4

Test [14] relates to Plutella xylostella. Nature of the test: Insecticidal activity against Plutella xylostella (diamondback moth) s-instar larvae infected in fresh cabbage leaves assessed as larvicidal activity at 1 mg/L measured 2 days post dose. The format is functional. The method in brief:
as §3

The test system of test [15] is Plutella xylostella. The test is described as follows: Insecticidal activity against Plutella xylostella (diamondback moth) s-instar larvae infected in fresh cabbage leaves assessed as larvicidal activity at 0.01 mg/L measured 2 days post dose. Format: functional. The procedure, abridged:
as §3

Test [16] concerns Plutella xylostella. Nature of the test: Insecticidal activity against Plutella xylostella (diamondback moth) s-instar larvae infected in fresh cabbage leaves assessed as larvicidal activity at 20 mg/L measured 2 days post dose. Format: functional. The procedure, abridged:
as §3

Test [17] deals with Voltage-dependent L-type calcium channel, putative (Pediculus humanus subsp. corporis) (UniProt E0VY79). Nature of the test: Inhibition of voltage-dependent L-type calcium channel in Spodoptera exigua neurons assessed as change in […] calcium level at 1000 mg/L measured 10 min post dose by calcium-imaging technique. The procedure, abridged: as §4
Voltage-dependent L-type calcium channel, putative (Pediculus humanus subsp. corporis), sequence (E0VY79 as listed by the source): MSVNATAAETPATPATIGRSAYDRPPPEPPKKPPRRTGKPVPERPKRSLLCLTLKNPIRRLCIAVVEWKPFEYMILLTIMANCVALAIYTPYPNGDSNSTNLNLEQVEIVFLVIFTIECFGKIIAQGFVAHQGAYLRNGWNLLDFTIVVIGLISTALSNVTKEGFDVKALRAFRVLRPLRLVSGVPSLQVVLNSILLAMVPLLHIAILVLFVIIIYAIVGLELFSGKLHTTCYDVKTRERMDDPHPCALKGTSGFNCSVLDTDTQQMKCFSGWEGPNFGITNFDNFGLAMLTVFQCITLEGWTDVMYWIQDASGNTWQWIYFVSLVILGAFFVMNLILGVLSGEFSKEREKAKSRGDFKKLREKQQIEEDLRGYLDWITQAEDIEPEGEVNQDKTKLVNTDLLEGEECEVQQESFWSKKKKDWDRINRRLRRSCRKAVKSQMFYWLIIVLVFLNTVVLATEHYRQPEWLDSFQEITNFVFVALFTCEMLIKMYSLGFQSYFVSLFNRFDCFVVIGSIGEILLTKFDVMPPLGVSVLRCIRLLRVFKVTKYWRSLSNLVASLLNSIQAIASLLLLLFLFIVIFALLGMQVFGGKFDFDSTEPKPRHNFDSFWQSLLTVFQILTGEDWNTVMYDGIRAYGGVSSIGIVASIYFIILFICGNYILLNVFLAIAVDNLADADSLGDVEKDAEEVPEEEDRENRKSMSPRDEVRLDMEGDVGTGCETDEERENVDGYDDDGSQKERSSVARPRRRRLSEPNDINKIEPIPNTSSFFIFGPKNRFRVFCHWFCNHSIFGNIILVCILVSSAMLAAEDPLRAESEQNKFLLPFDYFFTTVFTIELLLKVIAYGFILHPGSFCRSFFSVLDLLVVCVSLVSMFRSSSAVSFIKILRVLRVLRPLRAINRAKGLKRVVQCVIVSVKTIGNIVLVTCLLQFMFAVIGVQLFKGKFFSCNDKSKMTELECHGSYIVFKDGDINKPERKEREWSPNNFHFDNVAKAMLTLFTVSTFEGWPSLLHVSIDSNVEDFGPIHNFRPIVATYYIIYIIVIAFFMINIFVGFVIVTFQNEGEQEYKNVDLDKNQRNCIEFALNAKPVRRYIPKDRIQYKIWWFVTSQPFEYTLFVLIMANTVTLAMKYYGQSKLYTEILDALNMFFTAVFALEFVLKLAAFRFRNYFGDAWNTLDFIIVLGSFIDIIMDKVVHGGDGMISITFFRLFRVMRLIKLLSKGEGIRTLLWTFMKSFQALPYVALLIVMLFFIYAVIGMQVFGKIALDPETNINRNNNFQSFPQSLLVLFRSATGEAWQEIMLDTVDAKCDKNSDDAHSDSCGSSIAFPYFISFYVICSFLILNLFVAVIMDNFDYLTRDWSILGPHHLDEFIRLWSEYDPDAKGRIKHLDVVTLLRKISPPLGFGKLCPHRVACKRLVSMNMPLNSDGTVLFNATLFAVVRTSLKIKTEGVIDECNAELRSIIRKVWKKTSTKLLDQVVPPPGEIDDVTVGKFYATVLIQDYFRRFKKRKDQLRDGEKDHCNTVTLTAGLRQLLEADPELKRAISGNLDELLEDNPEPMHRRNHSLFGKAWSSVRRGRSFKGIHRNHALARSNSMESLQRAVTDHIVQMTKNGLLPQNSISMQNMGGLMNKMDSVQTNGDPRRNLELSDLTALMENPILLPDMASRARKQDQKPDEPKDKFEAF
In test [18] the test system is Plutella xylostella. The test is described as follows: Insecticidal activity against Plutella xylostella (diamondback moth) s-instar larvae infected in fresh cabbage leaves assessed as larvicidal activity measured 2 days post dose. Format: functional. The conditions noted are these: 48 h. The method in brief:
as §3

For test [19], the target named is Voltage-dependent L-type calcium channel, putative (Pediculus humanus subsp. corporis) (UniProt E0VY79). Nature of the test: Inhibition of voltage-dependent L-type calcium channel in Spodoptera exigua neurons assessed as peak calcium current at 0.1 mM measured 5 min post dose by electrophysiology method (reference value: 98.06 +/- 1.01%). Also noted: scale not given: the % may be the effect or the level left.

Test [20] shares this target. The test is described as follows: Inhibition of voltage-dependent L-type calcium channel in Spodoptera exigua neurons assessed as peak calcium current at 0.1 mM measured 4 min post dose by electrophysiology method (reference value: 99.66 +/- 1.64%). Also on record: scale not given: the % may be the effect or the level left.
For test [21] the target is unchanged. Nature of the test: Inhibition of voltage-dependent L-type calcium channel in Spodoptera exigua neurons assessed as peak calcium current at 0.1 mM measured 3 min post dose by electrophysiology method (reference value: 101.76 +/- 2.7%). Also on record: scale not given: the % may be the effect or the level left.
For test [22] the target is unchanged. Nature of the test: Inhibition of voltage-dependent L-type calcium channel in Spodoptera exigua neurons assessed as peak calcium current at 0.1 mM measured 2 min post dose by electrophysiology method (reference value: 102.75 +/- 2.45%). Also noted: scale not given: the % may be the effect or the level left.
Test [23] has the same target. Nature of the test: Inhibition of voltage-dependent L-type calcium channel in Spodoptera exigua neurons assessed as peak calcium current at 0.1 mM measured 8 min post dose by electrophysiology method (reference value: 90.85 +/- 0.65%). Also on record: scale not given: the % may be the effect or the level left.
Test [24] has the same target. Nature of the test: Inhibition of voltage-dependent L-type calcium channel in Spodoptera exigua neurons assessed as peak calcium current at 0.1 mM measured 1 min post dose by electrophysiology method (reference value: 104.47 +/- 2.33%). Also on record: scale not given: the % may be the effect or the level left.
For test [25] the target is unchanged. Nature of the test: Inhibition of voltage-dependent L-type calcium channel in Spodoptera exigua neurons assessed as peak calcium current at 0.1 mM measured 10 min post dose by electrophysiology method (reference value: 85.44 +/- 1.14%). Also on record: scale not given: the % may be the effect or the level left.

Values after ≈ are worked out from the molar mass of the structure shown. Active and inactive are the calls of the source. The rule behind the calls is not given here.

For `Cc1cc(Br)cc(C(=O)NC(C)C)c1NC(=S)NC(=O)c1cc(Br)nn1-c1ncccc1Cl`, the Activity with Culex pipiens pallens [1] is on record as 30%; in the test on Mythimna separata [2] it was 100%; with Mythimna separata [3], 100%; with Mythimna separata [4], 100%; with Mythimna separata [5], 100%; with Culex pipiens pallens [6], 70%. The Activity worked out at 100% in the test on Mythimna separata [7], 90% in the test with Culex pipiens pallens [8] and 0% with Mythimna separata [9].
In the case of `Cc1cc(Cl)cc(C(=O)NC(C)(C)C)c1NC(=S)NC(=O)c1cc(Br)nn1-c1ncccc1Cl`, the Activity in the test with Culex pipiens pallens [1] worked out at 30%; with Mythimna separata [2], 100%; with Mythimna separata [3], 100%; in the test with Mythimna separata [4], 100%; with Mythimna separata [5] it was 100%; in the test with Culex pipiens pallens [6], 90%. The Activity in the test on Mythimna separata [7] is listed as 100%; in the test with Culex pipiens pallens [8], 100%; with Mythimna separata [9], 40%.
For the molecule `CNC(=O)c1cc(Cl)cc(C)c1NC(=S)NC(=O)c1cc(C(F)(F)F)nn1-c1ncccc1Cl`, the Activity was determined as 100% in the test on Mythimna separata [2]; 100% in the test on Mythimna separata [3]; 100% in the test on Mythimna separata [4]; 100% in the test with Plutella xylostella [10]; 43% in the test with Plutella xylostella [11]; 112% in [12]. Moreover, the Activity in the test on Mythimna separata [5] is reported as 100%; with Plutella xylostella [14], 100%; in the test on Plutella xylostella [15] it was 71%; in the test on Plutella xylostella [16], 100%; with Mythimna separata [7], 100%; in the test on Mythimna separata [9], 50%. In addition, the outcome in [13] was Active. Further, the inhibition entry in [17] was “inactive”.
For the molecule `Cc1cc(Br)cc(C(=O)NC(C)C)c1NC(=S)NC(=O)c1cc(Cl)nn1-c1ncccc1Cl`, the Activity in the test with Culex pipiens pallens [1] was determined as 20%; in the test with Mythimna separata [2] it was 80%; in the test with Mythimna separata [4] it was 100%; in the test with Mythimna separata [5] it was 40%; in the test with Culex pipiens pallens [6], 60%; with Culex pipiens pallens [8], 90%.
As for `Cc1cc(Br)cc(C(=O)NCc2ccccc2)c1NC(=S)NC(=O)c1cc(C(F)(F)F)nn1-c1ncccc1Cl`, the Activity in the test with Mythimna separata [2] is on record as 100%; in the test on Mythimna separata [3], 0%; in the test on Mythimna separata [4] it was 100%; with Plutella xylostella [10], 100%; in the test with Plutella xylostella [11], 57%; with Mythimna separata [5], 100%. For the same molecule, the Activity in the test on Plutella xylostella [14], in the test with Plutella xylostella [15], in the test on Plutella xylostella [16] and in the test on Mythimna separata [7] was 100% in each case. Besides, the LC50 (commonly the concentration lethal to half of the exposed cells or organisms) in the test with Plutella xylostella [18] is 0.65 ng/mL (≈ 0.997 nM).
On to `Cc1cc(Cl)cc(C(=O)NC2CC2)c1NC(=S)NC(=O)c1cc(C(F)(F)F)nn1-c1ncccc1Cl`, for which the Activity with Mythimna separata [2] turned out to be 100%; in the test on Mythimna separata [3], 100%; in the test on Mythimna separata [4] it was 100%; in the test on Plutella xylostella [10], 100%; in the test with Plutella xylostella [11], 71%; with Mythimna separata [5], 100%. Also, the Activity with Plutella xylostella [14] stood at 100%; in the test on Plutella xylostella [15], 100%; with Plutella xylostella [16] it was 100%; with Mythimna separata [7] it was 100%; in the test on Mythimna separata [9] it was 30%. Moreover, the LC50 with Plutella xylostella [18] came out at 0.25 ng/mL (≈ 0.449 nM).
On to `CNC(=O)c1cc(Cl)cc(C)c1NC(=O)c1cc(Br)nn1-c1ncccc1Cl` [CHLORANTRANILIPROLE], for which the Activity came out at 55.8% in test [19]; 100% in the test on Culex pipiens pallens [1]; 100% with Mythimna separata [2]; 100% in the test on Mythimna separata [3]; 100% in the test with Mythimna separata [4]; 100% with Plutella xylostella [10]. The Activity turned out to be 100% in the test with Plutella xylostella [11]; 123% in [12]; 63.4% in test [20]; 69.6% in test [21]; 74% in [22]; 100% in the test with Mythimna separata [5]. The Activity in the test on Plutella xylostella [14] amounted to 100%; in [23] it was 44.3%; in the test with Culex pipiens pallens [6], 100%; in test [24], 89.6%; in the test with Plutella xylostella [15], 100%; in [25], 39.7%. Further, the Activity in the test with Plutella xylostella [16], in the test on Mythimna separata [7], with Culex pipiens pallens [8] and in the test with Mythimna separata [9] was 100% in each case. Further, the LC50 in the test on Plutella xylostella [18] stood at 0.0123 ng/mL (≈ 0.0255 nM).
Regarding `CCNC(=O)c1cc(Cl)cc(C)c1NC(=S)NC(=O)c1cc(C(F)(F)F)nn1-c1ncccc1Cl`, the Activity in the test on Mythimna separata [2] was determined as 100%; in the test on Mythimna separata [3] it was 100%; in the test with Mythimna separata [4], 100%; in the test on Plutella xylostella [10], 100%; in the test on Plutella xylostella [11], 29%; with Mythimna separata [5], 100%. Further, the Activity stood at 100% with Plutella xylostella [14]; 86% in the test with Plutella xylostella [15]; 100% in the test on Plutella xylostella [16]; 100% in the test with Mythimna separata [7]; 0% with Mythimna separata [9].
